Series [1] can be described thus: Half life in human keratinocytes at 1 uM by LC-MS/MS analysis. Format: ADME, cell-based, Keratinocyte. The method, boiled down: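 Plated human epidermal keratinocytes (1 × 10⁴ cells/well) with 1 μM compound in duplicate for up to 24 h; sampled at 0, 1, 2, 4, 24 h, acetonitrile precipitation, LC-MS/MS. Controls in growth medium. Half-life reported.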
A short description of series [2]: Clearance in human liver microsomes at 0.5 uM incubated for 40 mins in presence of NADPH by LC-MS/MS analysis. The series is classed as ADME, Microsome. The following applies: read-out: CLH. The method, boiled down:
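Human liver microsomes (0.5 mg/mL) with 1 mM NADPH and 0.5 μM test compound, incubated for 40 min. Samples were taken before NADPH and at 5, 10, 20, 40 min, quenched with cold acetonitrile containing internal standard, and analysed by LC-MS/MS. Control incubations in buffer and without NADPH. Apparent clearance was calculated from depletion.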
In general terms: Liver microsomes are a subcellular fraction often used to study metabolism.

Series [3] in a line: Half life in human whole blood at 0.1 uM by LC-MS/MS analysis. Format: ADME, tissue-based.
Series [4] in a line: Cmax in cynomolgus monkey at 30 mg/kg, sc dosed as single administration. The series is classed as ADME, organism-based, Macaca fascicularis. More on the design: route subcutaneous, dose 30 mg/kg. The following applies: in vivo. The method, boiled down: (§1)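 Single subcutaneous dose of 30 mg/kg.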
The nature of series [5]: AUC (0 to 24 hrs) in cynomolgus monkey at 30 mg/kg, sc dosed as single administration. The series is classed as ADME, organism-based, Macaca fascicularis. The following applies: in vivo. Further details: time < 24 hr, route subcutaneous, dose 30 mg/kg. The gist of the method: as §1
A short description of series [6]: Drug exposure in of Isobutyl 1-[8-Methoxy-5-(1-oxo-3H-isobenzofuran-5-yl)-[1,2,4]-triazolo[1,5-a]pyridin-2-yl]cyclopropanecarboxylate dosed Gottingen mini pig assessed as ratio of drug level to total AUC at 0.5 to 2 mg/kg, iv measured up to 24 hrs by LC-MS/MS analysis. The series is classed as ADME, organism-based, Sus scrofa domesticus. The following applies: in vivo, BLD = below limit of detection, dose 0.5-2 mg/kg.

The nature of series [7]: Drug exposure in human assessed as ratio of drug level to total AUC at 0.25% of Isobutyl 1-[8-Methoxy-5-(1-oxo-3H-isobenzofuran-5-yl)-[1,2,4]-triazolo[1,5-a]pyridin-2-yl]cyclopropanecarboxylate dosed via topical administration in lipid cream. Format: ADME, organism-based. The following applies: in vivo, topical_or_ocular.
Series [8] in a line: Drug exposure in Isobutyl 1-[8-Methoxy-5-(1-oxo-3H-isobenzofuran-5-yl)-[1,2,4]-triazolo[1,5-a]pyridin-2-yl]cyclopropanecarboxylate dosed cynomolgus monkey assessed as ratio of drug level to total AUC. Format: ADME, organism-based, Macaca fascicularis. The following applies: in vivo. The method, boiled down: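 Blood was drawn at 0.25–24 h after infusion start and 6, 12, 24 h after infusion end into EDTA-K3, then plasma stabilized with ascorbic acid. LC-MS/MS quantification of parent and metabolites; noncompartmental PK.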

Series [9] is described as follows: Cmax in human patient with atopic dermatitis at 0.25% dosed topically as lipid cream. Format: ADME, organism-based. More on the design: dose 0.25 %. The following applies: in vivo, topical or ocular.
The nature of series [10]: AUC (0 to 24 hrs) in human patient with atopic dermatitis at 0.25% dosed topically as lipid cream. Format: ADME, organism-based. More on the design: time < 24 hr, dose 0.25 %. The following applies: in vivo, topical or ocular.
The nature of series [11]: Clearance in mini pig hepatocytes at 10 uM by UPLC/TOF-MS analysis. Format: ADME, cell-based, Sus scrofa domesticus, Hepatocyte. The following applies: read-out: CLH.
The nature of series [12]: Clearance in human hepatocytes at 10 uM by UPLC/TOF-MS analysis. Format: ADME, cell-based, Hepatocyte.

Bounds are passed on as bounds.

What is called half-life is how long it takes for the measured level to halve. In [1], `COc1ccc(-c2cccc(C#N)c2)n2nc(C3(C(=O)OCC(C)C)CC3)nc12` displayed a half-life at 1 µM of more than 12 h. Moreover, the CLint scaled at 0.5 µM in series [2] is more than 200 mL/min/kg. In addition, in [3], the half-life at 0.1 µM is more than 1 h.
The corresponding values for `COc1ccc(-c2ccc3c(c2)COC3=O)n2nc(C3(C(=O)O[C@H]4CCOC4)CC3)nc12` are more than 12 h, 77 mL/min/kg and less than 0.167 h.
Taken in the same sequence, the figures for `COc1ccc(-c2ccc3c(c2)COC3=O)n2nc(C3(C(=O)OC4CCC4)CC3)nc12` were more than 9 h, more than 200 mL/min/kg and less than 0.167 h.
Take `COc1ccc(-c2cccc(C#N)c2)n2nc(C3(CCO)CC3)nc12`: in series [2], the CLint scaled at 0.5 µM stood at 16 mL/min/kg.
In series [1], `CC[C@H](C)OC(=O)C1(c2nc3c(OC)ccc(-c4ccc5c(c4)COC5=O)n3n2)CC1` yielded a half-life at 1 µM of more than 12 h. Besides, the CLint scaled at 0.5 µM in [2] was more than 200 mL/min/kg. Further, the half-life at 0.1 µM in series [3] was 0.183 h.
The corresponding values for `COc1ccc(-c2ccc3c(c2)COC3=O)n2nc(C3CC3)nc12` are more than 12 h, 64 mL/min/kg and 0.2 h.
The corresponding values for `COc1ccc(-c2ccc3c(c2)COC3=O)n2nc(C3(C(=O)OC4CCCCC4)CC3)nc12` are more than 12 h, more than 200 mL/min/kg and 0.383 h.
Taken in the same sequence, the figures for `COc1ccc(-c2ccc3c(c2)COC3=O)n2nc(C3(C(=O)O[C@@H]4CCOC4)CC3)nc12` were more than 12 h, 101 mL/min/kg and less than 0.167 h.
Consider `COc1ccc(-c2cccc(C#N)c2)n2nc(C3(CCCO)CC3)nc12`, for which the CLint scaled at 0.5 µM in series [2] is 33 mL/min/kg.
`CCCCOC(=O)C1(c2nc3c(OC)ccc(-c4ccc5c(c4)COC5=O)n3n2)CC1` came in with a half-life at 1 µM in [1] of 10 h. For the same compound, in [2], the CLint scaled at 0.5 µM is more than 200 mL/min/kg. The half-life at 0.1 µM in series [3] came out at 0.333 h.
The corresponding values for `COc1ccc(-c2ccc3c(c2)COC3=O)n2nc(C3(C(=O)OC(C)(C)C)CC3)nc12` are more than 12 h, more than 200 mL/min/kg and 0.183 h.
Taken in the same sequence, the figures for `CCOC(=O)C1(c2nc3c(OC)ccc(-c4ccc5c(c4)COC5=O)n3n2)CC1` were more than 12 h, 140 mL/min/kg and 0.183 h.
On to `COc1ccc(-c2ccc3c(c2)COC3=O)n2nc(C3(C(=O)OC4CCCC4)CC3)nc12`, for which the half-life at 1 µM in series [1] came to 12 h. For the same compound, the CLint scaled at 0.5 µM in series [2] was more than 200 mL/min/kg. The same compound showed a half-life at 0.1 µM in [3] of 0.283 h.
Taken in the same sequence, the figures for `COC(=O)c1cccc(-c2ccc(OC)c3nc(C4(C(=O)NCC(C)C)CC4)nn23)c1` were more than 12 h, more than 200 mL/min/kg and more than 1 h.
Turning to `COc1ccc(-c2cccc3c2COC3=O)n2nc(C3CC3)nc12`, the half-life at 1 µM in series [1] is more than 12 h. In addition, the CLint scaled at 0.5 µM in [2] is less than 10 mL/min/kg. In addition, in [3], the half-life at 0.1 µM was 0.25 h.
`COc1ccc(-c2cccc(C#N)c2)n2nc(C3(CCC(=O)O)CC3)nc12`: the CLint scaled at 0.5 µM in series [2] was 16 mL/min/kg.
Regarding `COc1ccc(-c2ccc3c(c2)COC3=O)n2nc(C3(C(=O)OC4COC4)CC3)nc12`, the half-life at 1 µM in series [1] is more than 12 h. Moreover, in series [2], the CLint scaled at 0.5 µM was determined as 97 mL/min/kg. Besides, the half-life at 0.1 µM in series [3] was less than 0.167 h.
For orientation: Cmax means the maximum level reached in the sampled fluid or tissue. The AUC(0-t) is the area under the concentration-time curve up to a stated or last time point. In the case of `COc1ccc(-c2ccc(C(=O)O)c(CO)c2)n2nc(C3(C(=O)OCC(C)(C)O)CC3)nc12`, the Cmax in series [4] (read-out: Cmax) is 10.5 ng/mL; in [9] it was 0.029 ng/mL. For the same compound, the values for the AUC(0-t) at 24 h in series [5] and in series [10] were 19.4 ng·h/mL and 0.27 ng·h/mL, respectively. In addition, the Drug uptake entry in series [6] is recorded as “Bld”; in [7], 1%; in series [8] it was 1%. Besides, the CLint scaled at 10 µM in [11] was 13 mL/min/kg. The CLhep predicted at 10 µM in series [12] is 7.1 mL/min/kg.
In turn, `CCCOC(=O)C1(c2nc3c(OC)ccc(-c4ccc5c(c4)COC5=O)n3n2)CC1` displayed a half-life at 1 µM in [1] of more than 12 h. In series [2], the CLint scaled at 0.5 µM is 139 mL/min/kg. The half-life at 0.1 µM in series [3] is 0.217 h.
With `COc1ccc(-c2ccc3c(c2)COC3=O)n2nc(C3(C(=O)OC[C@H](C)CO)CC3)nc12`, the half-life at 1 µM in series [1] is more than 12 h. Moreover, the CLint scaled at 0.5 µM in [2] came to 66 mL/min/kg. In addition, in [3], the half-life at 0.1 µM was less than 0.167 h.
The corresponding values for `COc1ccc(-c2cccc(C#N)c2)n2nc(C3(COC(=O)C(C)C)CC3)nc12` are 1.2 h, more than 200 mL/min/kg and 0.467 h.
On to `COc1ccc(-c2ccc3c(c2)COC3=O)n2nc(C3(C(=O)OCC(C)(C)O)CC3)nc12`, for which the peak concentration (Cmax) result in series [4] (BLD = below limit of detection) is given as “Bld”. Moreover, in series [5] (24 h, BLD = below limit of detection), the AUC result is given as “Bld”. The compound further came in with a half-life at 1 µM in series [1] of more than 12 h. In addition, the Drug uptake entry is “Bld” in series [6], “Bld” in series [7] (BLD = below limit of detection) and 0.1% in series [8]. Besides, in series [2], the CLint scaled at 0.5 µM came to 66 mL/min/kg. Moreover, the CLint scaled at 10 µM in series [11] was more than 26 mL/min/kg. The same compound displayed a half-life at 0.1 µM in series [3] of 0.2 h. In [12], the CLhep predicted at 10 µM was 16 mL/min/kg.
As for `COc1ccc(-c2cccc(C#N)c2)n2nc(C3(CO)CC3)nc12`, the CLint scaled at 0.5 µM in series [2] is less than 10 mL/min/kg.
`COc1ccc(-c2cccc3c2COC3=O)n2nc(C3(C(=O)NCC(C)C)CC3)nc12` showed a half-life at 1 µM in series [1] of more than 12 h. Moreover, in series [2], the CLint scaled at 0.5 µM is 95 mL/min/kg. For the same compound, the half-life at 0.1 µM in series [3] is more than 1 h.
Regarding `COc1ccc(-c2cccc(C#N)c2)n2nc(C3(CC(=O)O)CC3)nc12`, the CLint scaled at 0.5 µM in series [2] is less than 10 mL/min/kg.
In the case of `COc1ccc(-c2ccc3c(c2)COC3=O)n2nc(C3(C(=O)OC[C@@H](C)CO)CC3)nc12`, the half-life at 1 µM in series [1] was more than 12 h. For the same compound, the CLint scaled at 0.5 µM in series [2] came to 64 mL/min/kg. Also, the half-life at 0.1 µM in [3] was less than 0.167 h.
The corresponding values for `COC(=O)C1(c2nc3c(OC)ccc(-c4ccc5c(c4)COC5=O)n3n2)CC1` are more than 12 h, 193 mL/min/kg and less than 0.167 h.
The corresponding values for `COc1ccc(-c2ccc3c(c2)COC3=O)n2nc(C3(C(=O)OC4CCCCCC4)CC3)nc12` are 3.7 h, more than 200 mL/min/kg and 0.567 h.
`COc1ccc(-c2ccc3c(c2)COC3=O)n2nc(C3(C(=O)NCC(C)C)CC3)nc12` showed a half-life at 1 µM in series [1] of 10 h. In series [2], the CLint scaled at 0.5 µM is more than 200 mL/min/kg. Besides, the half-life at 0.1 µM in [3] was less than 0.167 h.
Taken in the same sequence, the figures for `COC(=O)c1ccc(-c2ccc(OC)c3nc(C4CC4)nn23)cc1` were more than 12 h, more than 200 mL/min/kg and more than 1 h.
`COc1ccc(-c2cccc(C#N)c2)n2nc(C3(C(=O)O)CC3)nc12`: in [2], the CLint scaled at 0.5 µM was less than 10 mL/min/kg.
In [1], `COC(=O)c1ccc(-c2ccc(OC)c3nc(C4(C(=O)NCC(C)C)CC4)nn23)cc1` registered a half-life at 1 µM of 9 h. The CLint scaled at 0.5 µM in series [2] is more than 200 mL/min/kg.
For `COc1ccc(-c2ccc3c(c2)COC3=O)n2nc(C3(C(=O)OC(C)C)CC3)nc12`, the half-life at 1 µM in [1] was more than 12 h. The CLint scaled at 0.5 µM in series [2] is 97 mL/min/kg. In [3], the half-life at 0.1 µM was 0.183 h.
The corresponding values for `COC(=O)c1cccc(-c2ccc(OC)c3nc(C4CC4)nn23)c1` are more than 12 h, more than 200 mL/min/kg and more than 1 h.

Source of the values: ChEMBL document CHEMBL4673252, “Discovery and Early Clinical Development of Isobutyl 1-[8-Methoxy-5-(1-oxo-3H-isobenzofuran-5-yl)-[1,2,4]triazolo[1,5-a]pyridin-2-yl]cyclopropanecarboxylate (LEO 39652), a Novel "Dual-Soft" PDE4 Inhibitor for Topical Treatment of Atopic Dermatitis” (J Med Chem, 2020).
